Assay results collected from several papers.
Compare with care: the assays were run in different laboratories.
Mode: inhibitor
HDAC6: Protein deacetylase HDAC6 (HDAC6, Homo sapiens, UniProt Q9UBN7)
Dihydroorotate dehydrogenase, mitochondrial, putative: Dihydroorotate dehydrogenase, mitochondrial, putative (Plasmodium vivax, UniProt A5K1N1)
KCNH2: Voltage-gated inwardly rectifying potassium channel KCNH2 (KCNH2, Homo sapiens, UniProt Q12809)

COc1cc2c(cc1OC)CC(=O)N(CCCN(C)C[C@H]1Cc3cc(OC)c(OC)cc31)CC2 — IC50 (Potassium/sodium hyperpolarization-activated cyclic nucleotide-gated channel 1 (Homo sapiens, UniProt O60741); ion current): 5400 nM
O=C(NO)c1cccc(OS(=O)(=O)Oc2ccc(C(F)(F)F)cc2)c1 — IC50 (HDAC6; enzyme activity, fluorescence): 842 nM
Cn1nc2c(=O)n(C3CC3)ncc2c1[C@](N)(c1ccc(C(F)(F)F)c(Cl)c1)C1CC1 — IC50 (Dihydroorotate dehydrogenase, mitochondrial, putative; enzyme activity, absorbance): 6.7 nM
COc1ccc2c(C(=S)N(C)CC(=O)O)cccc2c1C(F)(F)F — IC50 (Aldo-keto reductase family 1 member B10 (AKR1B10, Homo sapiens, UniProt O60218, K125R); enzyme activity): 124 nM
CC[C@@](O)(c1cnc(C(F)(F)F)c(Cl)c1)c1c2cnn(C3CC3)c(=O)c2nn1C — IC50 (Dihydroorotate dehydrogenase, mitochondrial, putative; enzyme activity, absorbance): 19 nM
Cc1cc(OS(=O)(=O)Oc2ccc(-n3ccnc3)cc2)cc(C(=O)NO)c1 — IC50 (HDAC6; enzyme activity, fluorescence): 4750 nM
CCn1cc(C)c2c(C(O)c3ccc(Cl)c(F)c3)n(C)nc2c1=O (stereo not shown) — IC50 (Dihydroorotate dehydrogenase, mitochondrial, putative; enzyme activity, absorbance): 9.8 nM
Cc1cc(Nc2nccc(C)n2)cc(-c2cnc([C@@]3(O)CC[C@H](C(=O)NCCCNC(=O)CCc4ccc5n4[B-](F)(F)[N+]4=C(c6ccc[nH]6)C=CC4=C5)C(C)(C)C3)s2)c1 — IC50 (Tyrosine-protein kinase SYK (SYK, Homo sapiens, UniProt P43405); enzyme activity, radiometric): 110 nM
O=c1oc(-c2cccnc2)nc2ccccc12 — IC50 (Prothrombin (F2, Homo sapiens, UniProt P00734); enzyme activity, absorbance; pH 7.4): ~970 nM
O=C(NO)c1cccc(OS(=O)(=O)Oc2ccc3ccccc3c2)c1 — IC50 (HDAC6; enzyme activity, fluorescence): 91 nM
CCn1ncc2c([C@](O)(c3ccc(C(F)(F)F)c(Cl)c3)C3CC3)n(C)nc2c1=O — IC50 (Dihydroorotate dehydrogenase, mitochondrial, putative; enzyme activity, absorbance): 5 nM
C=CS(=O)(=O)c1ccc(Nc2nc(OCC3CCCCC3)c3nc[nH]c3n2)cc1 — IC50 (KCNH2; ion current, patch clamp; HEK293): 5940 nM
O=C(NO)c1cncc(OS(=O)(=O)Oc2ccc(C(F)(F)F)cc2)c1 — IC50 (HDAC6; enzyme activity, fluorescence): 147 nM
CC1(F)CN(C(=O)Cn2c(=O)c(C(=O)NCc3ccc(Cl)cc3)cc3nc(N4CCCC4=O)cnc32)C1 — IC50 (KCNH2; ion current, patch clamp): > 40000 nM
CCOC(=O)c1nn(C)c(Cc2ccc(C(F)(F)F)nc2)c1C — IC50 (Dihydroorotate dehydrogenase, mitochondrial, putative; enzyme activity, absorbance): 88 nM
CC(C)(C)c1ccc(OS(=O)(=O)Oc2cc(F)cc(C(=O)NO)c2)cc1 — IC50 (HDAC6; enzyme activity, fluorescence): 2100 nM
COc1cnc2c(cc(C(=O)NCc3ccc(Cl)cc3)c(=O)n2CC(=O)N2CC(C)(F)C2)n1 — IC50 (KCNH2; ion current, patch clamp): 2910 nM
O=C(NO)c1cc(F)cc(OS(=O)(=O)Oc2ccccc2)c1 — IC50 (HDAC6; enzyme activity, fluorescence): 77 nM
CN(C)C(=O)CN1CCN(c2cnc3c(cc(C(=O)NCc4ccc(Cl)cc4)c(=O)n3CC(=O)N3CC(C)(F)C3)n2)C1=O — IC50 (KCNH2; ion current, patch clamp): > 40000 nM
